Screening data deposited in PubChem by several laboratories.
Ecoli rRNA inh: inhibits bacterial ribosomal RNA function over humanized ribosomes; E. coli WT GFP vs humanized-ribosome RFP mutants, fluorescence, 24 h; hits give low values; DMSO median 0, no signal -100; GFP signal change (wild-type ribosome), % (no concentration beside the values); 350,000 tested, 1.6% active;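 active = significant combined selectivity score with lowered wild-type GFP, culture density cut under 30%, mutant RFP and density less affected; inactive = any of these conditions unmet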
PglD inh: blocks C. jejuni PglD acetyltransferase activity; purified PglD enzyme, DTNB colorimetric CoA detection; inhibition, % at 12.5 µM; 360,000 tested, 0.098% active; AID 602405; in the data active = inhibition above about 16%, passing the limit was not always enough; inconclusive = no clear call, values can overlap the other calls
Cneo AK release: causes C. neoformans cell lysis; adenylate kinase release luminescence, 4 h; normalised: neutral wells 0, clomiphene wells 100; lysis activity, % at 15 µM; 360,000 tested, 0.2% active;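 active = mean lysis activity across replicates of at least 80%, whatever share of replicates individually reach that level; inactive = mean lysis activity below 80%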
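Assay system: Cryptococcus neoformans yeast cells / Dosing: single-point compound dose / Timing: 4 h at 37 °C static, read 1 h later / Measured by: luminescence of released adenylate kinase using an AK detection reagent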
Yeast superoxide: caloric restriction mimetics inhibiting age-related superoxide in yeast | 330,000 tested, 0.18% active | superoxide response (% of plate mean), % at 10 µM | S. cerevisiae aged cells, superoxide DHE fluorescence; hits give low values | AID 2690;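 active = superoxide response under a set limit, about three screen SD below normal, cut at about 65% in these data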;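 note: yeast aged for seven days with compound at 30 °C before DHE staining; 100% = average MFI of all compound-treated wells on the plate with controls excluded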
SUMO Mot1 rescue: SUMOylation pathway inhibition by Mot1-301 growth rescue; S. cerevisiae Mot1-301 growth rescue, ATP luminescence, 38.5C; percent above DMSO median, 100 means doubled; growth rescue, % at 18.8 µM; 320,000 tested, 1% active;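 active = every valid replicate shows activation above 250% relative to neutral control wells; inactive = the rest, any valid replicate at or below 250%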;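 note: OY570 slx delta 5 strain wells were the positive control but not used for scaling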
Mot1 SUMO dose: yeast SUMO pathway inhibition in dose response; 2,300 tested, under 10 active; growth activity, percent, % at 42 µM; shares compounds with SUMO Mot1 rescue; S. cerevisiae Mot1-301 galactose growth, ATP luminescence, 24 h; -100 = growth of slx-deleted rescue strain;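 active = Signal drops as the depositor expects, and the fitted half-maximal dose is no more than ten times the top valid tested dose; inconclusive = Poor fit, or a flat curve whose signal drops by 30% to 70%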;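 note: more negative values mean stronger growth rescue toward the control strain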
PglD confirm: PglD (C. jejuni) inhibition confirmation | Purified C. jejuni PglD, DTNB absorbance 412 nm | inhibition, % at 20 µM | 320 tested, under 10 active | shares compounds with PglD inh;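 active = mean inhibition across replicates of at least 20% with every single replicate also at 20% or more; inconclusive = mean inhibition at least 20% but some replicate falls below 20%; inactive = mean inhibition under 20% and not all replicates reach it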;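 note: initial rate of CoA release by acetyl transfer from AcCoA to the UDP-4-amino sugar; 0% = median of neutral control wells and 100% = median of positive control wells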
AID977621: growth inhibition of wild-type GFP E. coli, dose response, H69 mutant RFP, cherry-pick | 1,900 tested, under 10 active | activity change, negative = inhibition at 50 µM | shares compounds with Ecoli rRNA inh | E. coli wild-type GFP strain growth, fluorescence, 24 h;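 active = Wild-type ribosome reporter drop at least double the humanized mutant ribosome reporter drop, growth loss under a set limit; inconclusive = no clear call, values can overlap the other calls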;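 note: wild-type GFP and H69 mutant RFP strains grown together 50/50 in each well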
AID977628: growth of wild-type and h24-humanized E. coli strains – h24 mutant RFP vs wild-type GFP, cherry-pick, dose response | shares compounds with Ecoli rRNA inh | AID 977628 | 1,900 tested, under 10 active | activity change, negative = inhibition at 50 µM | E. coli WT GFP strain growth, fluorescence, 24 h;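 active = compound lowering the normal-ribosome reporter at least twice as much as the humanized-ribosome reporter, growth loss under a set limit; inconclusive = no clear call, values can overlap the other calls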;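 note: wild-type GFP and h24 humanized RFP strains co-cultured 1 to 1 per well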
Numbers without * were called inactive. In the library only some 2.2% were active in any assay of this set; here they are far more common.

`COc1ccc(N2CCN(CCC(O)c3ccc4ccccc4c3)CC2)cc1` (stereo not given) gave Ecoli rRNA inh 1.1, PglD inh 28.6*, Cneo AK release -0.7, Yeast superoxide 97.8, SUMO Mot1 rescue 22.1 and PglD confirm 0.9.
Screening C[C@H](CO)N1C[C@H](C)[C@H](CN(C)Cc2ccncc2)Oc2c(NS(C)(=O)=O)cccc2C1=O returned Ecoli rRNA inh 3.6, PglD inh -1.1 and Cneo AK release -0.3.
`COc1ccc(CNC(=O)C[C@@H]2CC[C@@H](NC(=O)c3cccc(F)c3)[C@H](CO)O2)cc1` gave Ecoli rRNA inh 1.0, PglD inh -3.0 and Cneo AK release 10.3.
For Cc1cc(C)cc(NC(=O)COC(=O)CCCC2=NS(=O)(=O)c3ccccc3N2)c1 the results were Ecoli rRNA inh -25.5, Yeast superoxide 93.3 and SUMO Mot1 rescue 554.3.
For CO[C@H]1CN(C)C(=O)c2ccc(NC(=O)CC(F)(F)F)cc2OC[C@@H](C)N(S(=O)(=O)c2cn(C)cn2)C[C@@H]1C the results were Ecoli rRNA inh 3.5, PglD inh -0.9 and Cneo AK release -1.9.
`O=S(=O)(Nc1cccnc1)c1ccc(Br)c2ccccc12` gave Ecoli rRNA inh 0.7, PglD inh 66.3*, Cneo AK release 3.5, Yeast superoxide 107.0, SUMO Mot1 rescue 6.0 and PglD confirm 8.8.
For Cc1cccc2[nH]c(CN(C)Cc3nc(CC4CC4)no3)nc12 the results were Ecoli rRNA inh -2.1, PglD inh 35.9*, Cneo AK release 1.5, Yeast superoxide 98.8, SUMO Mot1 rescue -9.8 and PglD confirm -2.9.
Screening CCCCCCCCn1cc(C(C)=O)c(=O)[nH]c1=O returned PglD inh 3.5, Cneo AK release -2.8, Yeast superoxide 105.1 and SUMO Mot1 rescue -13.4.
For COc1ccc(-c2cnnc(N/N=C/c3ccc(O)c(OC)c3)n2)cc1 the results were PglD inh 26.1*, Cneo AK release 0.6, Yeast superoxide 98.6, SUMO Mot1 rescue 2.3 and PglD confirm 5.6.
`Cc1cc(C(=O)OCC(=O)Nc2cccc(S(N)(=O)=O)c2)c2ccccc2n1` gave Ecoli rRNA inh -20.2*, PglD inh 4.2, Cneo AK release -1.2, Yeast superoxide 114.0, SUMO Mot1 rescue 646.7*, Mot1 SUMO dose 0.0 and AID977621 -6.54.
`FC(F)c1nc2ccccc2[nH]1` gave Ecoli rRNA inh 14.8, Yeast superoxide 119.9 and SUMO Mot1 rescue -8.1.
For CN(C)C(=O)c1ccc(-c2ccc([C@@H]3[C@@H](CO)N4CCCCN(S(C)(=O)=O)C[C@H]34)cc2)cc1 the results were Ecoli rRNA inh 4.5, PglD inh -2.7 and Cneo AK release -3.6.
`CCC1(CC)NC(=O)N(CC(=O)N2N=C(c3ccc(Cl)cc3)CC2c2ccco2)C1=O` (stereo not given) gave Ecoli rRNA inh -25.4*, PglD inh 6.3, Cneo AK release -2.0, Yeast superoxide 99.2, SUMO Mot1 rescue 580.8*, Mot1 SUMO dose 0.5, AID977621 4.07 and AID977628 inconclusive.
Screening COc1ccc(NS(=O)(=O)c2ccc(OC)c(OC)c2)cc1OC returned PglD inh 4.8, Cneo AK release 2.8, Yeast superoxide 96.4 and SUMO Mot1 rescue 4.3.
O=C([C@H]1N[C@H]2c3ccc(C4=CCCCC4)c(=O)n3C[C@H]2[C@@H]1CO)N1CCc2ccccc2C1 was read as Ecoli rRNA inh -4.7.
For COc1ccc(NC(=O)Nc2ccc3c(c2)C(=O)N([C@H](C)CO)C[C@@H](C)[C@H](CN(C)C(=O)CCCN(C)C)OCCCC[C@@H](C)O3)cc1 the results were Ecoli rRNA inh 0.3, PglD inh -0.4 and Cneo AK release -0.2.
`CCSc1nnc(NC(=O)[C@@H](NC(=O)c2cccc(C)c2)C(C)C)s1` gave PglD inh 23.5*, Cneo AK release 2.0, Yeast superoxide 105.4, SUMO Mot1 rescue 131.7 and PglD confirm 1.5.
CCNCCNC(=O)c1c(O)c2cccc3c2n(c1=O)CCC3 was read as PglD inh 22.1*, Cneo AK release 0.8, Yeast superoxide 102.1 and PglD confirm -15.6.
For CC1=C(C)CS(=O)N(S(=O)(=O)c2ccc(Cl)cc2)C1 (stereo not given) the results were PglD inh 22.8*, Cneo AK release 8.0, Yeast superoxide 110.2, SUMO Mot1 rescue 724.2*, Mot1 SUMO dose -1.5 and PglD confirm -0.5.
For COc1ccc(-c2cc(NC(C)=O)c3ncc(-c4ccc(OC)c(OC)c4)n3c2)c(OC)c1 the results were Ecoli rRNA inh 2.3, PglD inh 31.7*, Cneo AK release -0.6 and PglD confirm 0.5.
Screening O=C(CCc1nc2ccccc2s1)Nc1ccccc1 returned Yeast superoxide 102.7 and SUMO Mot1 rescue -9.4.
CCOC(=O)CCC(=O)NCc1ccc2[nH]c(C)cc2c1 was read as PglD inh 1.4, Cneo AK release 2.7, Yeast superoxide 86.2 and SUMO Mot1 rescue -5.3.
Screening C[C@H]1CCCCO[C@@H](CN(C)S(=O)(=O)c2cccs2)[C@@H](C)CN([C@@H](C)CO)C(=O)c2cc(NS(=O)(=O)c3cn(C)cn3)ccc2O1 returned Ecoli rRNA inh -6.0, PglD inh 4.7 and Cneo AK release 3.7.
O=C(COc1ccccc1Cl)Nc1ccc(C(=O)O)cc1NC(=O)COc1ccccc1Cl was read as PglD inh -1.7, Cneo AK release -2.7, Yeast superoxide 109.5 and SUMO Mot1 rescue 1.4.
For Cc1cccc(OCCC(=O)Nc2ccc(F)c(F)c2)c1 the results were Ecoli rRNA inh -41.3*, Cneo AK release -0.7, Yeast superoxide 98.9, SUMO Mot1 rescue 380.3*, Mot1 SUMO dose 0.0 and AID977621 4.58.
